{
  "source": "ChEMBL document CHEMBL1121472",
  "about": "“Derivatives of 5-hydroxy-6-methyl-2-aminotetralin” (1980)",
  "key": {"Felis catus [1]": {"system": "Felis catus", "assay": "Inhibition of chronotropic response to cardioaccelerator nerve stimulation in the cat; NA denotes inactive uM/kg", "type": "functional, organism-based", "summary_of_the_method": "(§1)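 Cats were bilaterally vagotomized and pretreated iv with atropine sulfate (0.2 mg/kg). Right postganglionic cardioaccelerator nerves were placed on bipolar electrodes and stimulated at 2 Hz, 5-ms pulses, for 30 s at 20–25 V. Heart rate was recorded by cardiotachometer, femoral arterial pressure was monitored, and drugs were given iv via a femoral vein catheter. ED50 is in μmol/kg with 95% CL. Blockade was tested with haloperidol 0.1 mg/kg.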"}, "Rattus norvegicus [2]": {"system": "Rattus norvegicus", "assay": "Compound was evaluated for rotational behavior in rats and (contralateral turning) circling response were recorded at a dose of 14.0 umol/kg; IA = inactive", "type": "functional, organism-based", "summary_of_the_method": "(§2)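 Male Sprague Dawley rats received a unilateral stereotaxic injection of 6-hydroxydopamine hydrobromide (6 μg in 3 μL) into the substantia nigra region (anterior 24, lateral 1.8, vertical 7.0). Drug was then given sc, and contralateral turns were counted over the next 1 h and reported as turns/h at the stated dose.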"}, "Rattus norvegicus [3]": {"system": "Rattus norvegicus", "assay": "Compound was evaluated for rotational uM/kg", "type": "functional, organism-based", "summary_of_the_method": "as §2"}, "Felis catus [4]": {"system": "Felis catus", "assay": "Inhibition of chronotropic response to cardioaccelerator nerve stimulation in the cat; NI denotes no inhibition up to 1.55 uM/kg", "type": "functional, organism-based", "summary_of_the_method": "as §1"}, "Rattus norvegicus [5]": {"system": "Rattus norvegicus", "assay": "Compound was evaluated for rotational behavior in rats and (contralateral turning) circling response were recorded at a dose of 11.7 umol/Kg", "type": "functional", "summary_of_the_method": "as §2"}, "Felis catus [6]": {"organism": "Felis catus", "assay": "Inhibition of chronotropic response to cardioaccelerator nerve stimulation in the cat", "type": "functional", "summary_of_the_method": "as §1"}, "Rattus norvegicus [7]": {"system": "Rattus norvegicus", "assay": "Compound was evaluated for rotational behavior in rats and (contralateral turning) circling response were recorded at a dose of 5.85 umol/Kg", "type": "functional", "summary_of_the_method": "as §2"}, "Canis familiaris [8]": {"system": "Canis familiaris", "assay": "Compound was evaluated for emesis action in dogs, administered subcutaneously; Range is (0.02-0.08)", "type": "functional, Canis lupus familiaris"}, "Rattus norvegicus [9]": {"system": "Rattus norvegicus", "assay": "Compound was evaluated for rotational behavior in rats and (contralateral turning) circling response were recorded at a dose of 0.41 umol/Kg", "type": "functional", "summary_of_the_method": "as §2"}, "Rattus norvegicus [10]": {"system": "Rattus norvegicus", "assay": "Compound was evaluated for rotational behavior in rats and (contralateral turning) circling response were recorded at a dose of 400 umol/Kg; IA=Inactive", "type": "functional, organism-based"}, "Canis familiaris [11]": {"system": "Canis familiaris", "assay": "Compound was evaluated for emesis action in dogs administered subcutaneously; NA denotes inactive", "type": "functional, organism-based", "settings": "Canis lupus familiaris", "summary_of_the_method": "(§3)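 Five adult mongrel dogs, housed singly with food ad libitum, were given drug solutions sc, and vomiting frequency was counted over 1 h. Three doses of apomorphine hydrochloride (0.08, 0.16, 0.32 μmol/kg) as reference and three of the test compound were compared by a 3 × 3 parallel line bioassay to give relative potency with 95% confidence limits.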"}, "Felis catus [12]": {"system": "Felis catus", "assay": "Inhibition of chronotropic response to cardioaccelerator nerve stimulation in the cat at 10 uM/kg; NA denotes inactive", "type": "functional, organism-based", "summary_of_the_method": "as §1"}, "Canis familiaris [13]": {"system": "Canis familiaris", "assay": "Compound was evaluated for emesis action in dogs, administered subcutaneously; NA denotes inactive", "type": "functional, organism-based", "settings": "Canis lupus familiaris", "summary_of_the_method": "as §3"}, "Felis catus [14]": {"organism": "Felis catus", "assay": "Inhibition of chronotropic response to cardioaccelerator nerve stimulation in the cat; NA denotes inactive", "type": "functional, organism-based", "summary_of_the_method": "as §1"}},
  "note": "Active and inactive are the calls of the source. The rule behind the calls is not given here.",
  "data": [
    {"smiles": "CCNC1CCc2c(ccc(C)c2O)C1", "note": "(configuration not stated)", "values": [
      {"measurement": "ED50", "setting": "Felis catus [1]", "value": "inactive"}
    ]},
    {"smiles": "Cc1ccc2c(c1O)CCC(N(C)C)C2", "note": "(configuration not stated)", "values": [
      {"measurement": "Rotational behavior", "setting": "Rattus norvegicus [2]", "value": "inactive"}
    ]},
    {"smiles": "Cc1ccc2c(c1O)CCC(N)C2", "note": "(configuration not stated)", "values": [
      {"measurement": "Activity", "setting": "Rattus norvegicus [3]", "value": "NI"},
      {"measurement": "ED50", "setting": "Felis catus [4]", "value": "No inhibition"}
    ]},
    {"smiles": "Br.CCCN(CCC)C1CCc2c(ccc(C)c2O)C1", "note": "(configuration not stated)", "values": [
      {"measurement": "Rotational behavior", "setting": "Rattus norvegicus [5]", "value": 346.86, "unit": "turns hr-1"},
      {"measurement": "ED50", "setting": "Felis catus [6]", "value": 0.025, "unit": "µmol/kg"},
      {"measurement": "Rotational behavior", "setting": "Rattus norvegicus [7]", "value": 131.43, "unit": "turns hr-1"}
    ]},
    {"smiles": "CN1CCc2cccc3c2[C@H]1Cc1ccc(O)c(O)c1-3", "note": "[APOMORPHINE]", "values": [
      {"measurement": "Potency ratio", "setting": "Canis familiaris [8]", "value": 0.046},
      {"measurement": "Rotational behavior", "setting": "Rattus norvegicus [9]", "value": 175.21, "unit": "turns hr-1"},
      {"measurement": "ED50", "setting": "Felis catus [6]", "value": 0.022, "unit": "µmol/kg"}
    ]},
    {"smiles": "Br.CCN(CC)C1CCc2c(ccc(C)c2O)C1", "note": "(configuration not stated)", "values": [
      {"measurement": "Rotational behavior", "setting": "Rattus norvegicus [10]", "value": "inactive"},
      {"measurement": "ED50", "setting": "Felis catus [6]", "value": 0.48, "unit": "µmol/kg"}
    ]},
    {"smiles": "CNC1CCc2c(ccc(C)c2O)C1", "note": "(configuration not stated)", "values": [
      {"measurement": "ED50", "setting": "Felis catus [1]", "value": "inactive"},
      {"measurement": "Potency ratio", "setting": "Canis familiaris [11]", "value": "inactive"}
    ]},
    {"smiles": "CCCNC1CCc2c(ccc(C)c2O)C1", "note": "(configuration not stated)", "values": [
      {"measurement": "ED50", "setting": "Felis catus [12]", "value": "inactive"}
    ]},
    {"smiles": "Cc1ccc2c(c1O)CCC(NC(C)C)C2", "note": "(configuration not stated)", "values": [
      {"measurement": "Potency ratio", "setting": "Canis familiaris [13]", "value": "inactive"},
      {"measurement": "ED50", "setting": "Felis catus [14]", "value": "inactive"}
    ]}
  ]
}
